Shown are actives, neighbours in structure and some others; about 2.8% of the full set was active somewhere.
SR-BI uptake up: enhances SR-BI lipid uptake from DiI-HDL | 0.096% of 320,000 active | AID 504775 | activation, % at 12.5 µM | CHO ldlA[mSR-BI] cells, DiI-HDL uptake fluorescence, 3 h; 100 = double the neutral-control signal;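 active = mean replicate activation of at least 60% and every replicate at or above 60%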;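 note: 0% = median plate neutral-control signal and 100% = twice that signal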
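Assay system: CHO ldlA[mSR-BI] cells, LDL receptor-null, SR-BI overexpressing; medium: Ham's F12 with 0.5% BSA, HEPES 25 mM, pH 7.4; also added: DiI-HDL 10 µg/mL; timing: 3 h uptake period with compound, 37 °C; signal: DiI fluorescence, bottom read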
dFosB act: enhances mouse delta FosB homodimer DNA binding | P13346 | purified delta FosB, TAMRA-CDK5 oligo fluorescence polarization; percent of positive-control signal above neutral wells | activation, % at 25 µM | 0.99% of 340,000 active | AID 493131;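 active = mean activation above about 17%, with every replicate also reaching it, limit read from the data, passing the limit was not always enough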
Target sequence (P13346 whole entry, looked up): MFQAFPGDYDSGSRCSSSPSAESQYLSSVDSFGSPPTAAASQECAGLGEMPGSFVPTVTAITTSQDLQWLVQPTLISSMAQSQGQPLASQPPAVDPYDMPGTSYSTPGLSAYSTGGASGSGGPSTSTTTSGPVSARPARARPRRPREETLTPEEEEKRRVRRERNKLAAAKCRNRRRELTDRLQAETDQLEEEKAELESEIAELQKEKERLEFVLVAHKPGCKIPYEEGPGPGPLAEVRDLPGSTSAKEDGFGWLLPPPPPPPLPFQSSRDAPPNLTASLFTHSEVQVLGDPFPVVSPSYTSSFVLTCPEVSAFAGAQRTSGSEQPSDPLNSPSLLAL
SR-BI HDL uptake: mouse SR-BI HDL lipid transfer inhibition; Q61009; ldlA[mSR-BI] CHO cells, DiI-HDL uptake fluorescence, 3 h; inhibition, % at 12.5 µM; 0.96% of 320,000 active; AID 488896;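 active = mean replicate inhibition of at least 70% and a set share of replicates each scoring 70 or more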;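 note: 0% = median of neutral control wells and 100% = median of positive control wells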
CAL PDZ FP-1: blocks peptide binding to human CAL PDZ domain. Q9HD26. purified CAL PDZ, TMR-peptide fluorescence polarization, 1 h. inhibition, % at 20 µM. 0.02% of 330,000 active. AID 504414;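 active = highest replicate inhibition of at least 40%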;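 note: plate controls were DMSO neutral control wells for no effect and unlabeled competitor peptide control wells for full effect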
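Assay system – tagged CAL PDZ protein CerCALP, purified · Timing – 1 h at RT · Compound – single point, 20 µM · Measured by – fluorescence polarization from S- and P-plane intensities, G-factor corrected · Evaluation – inhibition from polarization loss · Probe or stimulus – TMR reporter peptide T*-PRC34 · Buffer or medium – pH 7.4 phosphate-saline buffer, reducing agent, detergent, IgG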
CAL PDZ FP-2: blocks peptide binding to the human CAL PDZ domain. Q9HD26. purified CAL PDZ, TMR-peptide fluorescence polarization, 1 h. inhibition, % at 24.9 µM. 0.92% of 300,000 active;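 active = mean inhibition of at least 30% with at least half of replicates also reaching 30%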;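 note: 0% = DMSO neutral control and 100% = excess unlabeled competitor peptide PRC23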
Active calls of the source: *.

How did CCN1C(=O)c2ccc(C(=O)Nc3ncc(C)s3)cc2C1=O do in these assays?
SR-BI uptake up: -32; dFosB act: -10; SR-BI HDL uptake: 32; CAL PDZ FP-1: 13; CAL PDZ FP-2: 47*

What do the screens show for `CCCCNS(=O)(=O)c1ccc2nc(SCC(N)=O)[nH]c2c1`?
SR-BI uptake up: -2; dFosB act: -4; SR-BI HDL uptake: 2; CAL PDZ FP-1: 1; CAL PDZ FP-2: -4

Results for O=C(NCCN1CCOCC1)C1CC(=O)N(c2ccc(Cl)cc2)C1 (centres undefined) ?
dFosB act: 1; CAL PDZ FP-1: -4; CAL PDZ FP-2: -6

Results for COc1ccc(-c2nn(-c3ccccc3)cc2/C=N/Nc2ccc(S(N)(=O)=O)cc2[N+](=O)[O-])cc1OC ?
SR-BI uptake up: -79; dFosB act: 0; SR-BI HDL uptake: 79*; CAL PDZ FP-2: -9

What do the screens show for `O=C(N/N=C/c1cccc(OC(=O)c2cccc(Br)c2)c1)c1cccnc1`?
SR-BI uptake up: 5; dFosB act: 11; SR-BI HDL uptake: -5; CAL PDZ FP-1: -5; CAL PDZ FP-2: -5

Results for CC1CN(C(=O)c2cc(S(=O)(=O)N3CCCCC3)ccc2Cl)CC(C)O1 (centres undefined) ?
SR-BI uptake up: 9; dFosB act: 0; SR-BI HDL uptake: -9; CAL PDZ FP-1: 0; CAL PDZ FP-2: 39*

How did COc1cc(O)c(C(C)=O)c(CC(=O)O)c1 do in these assays?
SR-BI uptake up: -4; dFosB act: -10; SR-BI HDL uptake: 4; CAL PDZ FP-1: 1; CAL PDZ FP-2: 6

How did CC(C)CN(C(=O)CSc1nc(N)cc(N)n1)C1CCS(=O)(=O)C1 (centres undefined) do in these assays?
SR-BI uptake up: 20; dFosB act: -2; SR-BI HDL uptake: -20; CAL PDZ FP-1: -1

Results for COc1ccc(OC)c(-c2oc3ccccc3c(=O)c2O)c1 ?
SR-BI uptake up: -6; dFosB act: -1; SR-BI HDL uptake: 13; CAL PDZ FP-1: -2; CAL PDZ FP-2: -6

What do the screens show for `Cc1cc2ccccc2n1CCNCc1c(C(=O)N2CCOCC2)nc2ccccn12`?
SR-BI uptake up: -7; dFosB act: -7; SR-BI HDL uptake: 7; CAL PDZ FP-1: 0; CAL PDZ FP-2: 82*

Results for O=C(c1ccncc1)N1N=C(c2ccc(Br)cc2)CC1c1ccccc1O (centres undefined) ?
SR-BI uptake up: -75; dFosB act: -7; SR-BI HDL uptake: 75*; CAL PDZ FP-1: -5; CAL PDZ FP-2: -1

What do the screens show for `CCCCCN(C(=O)CCC(=O)OC(C)C(=O)c1ccc(CC)cc1)c1c(N)n(CCCC)c(=O)[nH]c1=O` (centres undefined)?
SR-BI uptake up: -51; dFosB act: -10; SR-BI HDL uptake: 51; CAL PDZ FP-1: 0; CAL PDZ FP-2: 1

How did O=C(N/N=C/c1ccc(O)cc1)c1cc(-c2ccccc2)nc2ccccc12 do in these assays?
SR-BI uptake up: -37; dFosB act: 29*; SR-BI HDL uptake: 37; CAL PDZ FP-1: -1; CAL PDZ FP-2: -4

What do the screens show for `CSc1nsc(/C=C/Nc2ccc(O)cc2C)c1C#N`?
SR-BI uptake up: -81; dFosB act: -68; SR-BI HDL uptake: 81*; CAL PDZ FP-1: -1; CAL PDZ FP-2: -1

How did CCOc1ccc2[nH]c3nc(SCC(=O)OC(C)C)nnc3c2c1 do in these assays?
SR-BI uptake up: 2; dFosB act: 5; SR-BI HDL uptake: -2; CAL PDZ FP-1: -1; CAL PDZ FP-2: 8

How did O=C(N/N=C/c1ccccc1O)c1cccc2ccccc12 do in these assays?
SR-BI uptake up: -51; dFosB act: 4; SR-BI HDL uptake: 51; CAL PDZ FP-1: -2; CAL PDZ FP-2: 1

Results for CCOc1ccc(/C=N/NC(=O)Cc2csc(Nc3cccc(C(F)(F)F)c3)n2)cc1 ?
SR-BI uptake up: -77; dFosB act: -1; SR-BI HDL uptake: 77*; CAL PDZ FP-1: 0; CAL PDZ FP-2: 0

What do the screens show for `Nc1cccc(Oc2ccc3c(c2)C(=O)NC3=O)c1`?
SR-BI uptake up: 15; dFosB act: 2; SR-BI HDL uptake: -15; CAL PDZ FP-1: -1; CAL PDZ FP-2: -3

Results for COc1cc(NC(=O)CN(C)CCOc2ccccc2)c(C)cc1[N+](=O)[O-] ?
SR-BI uptake up: -17; dFosB act: -3; SR-BI HDL uptake: 17; CAL PDZ FP-1: -1; CAL PDZ FP-2: 42*

How did c1ccc2c(c1)CC/C2=N/Nc1nc2ccccc2[nH]1 do in these assays?
SR-BI uptake up: -8; dFosB act: 31*; SR-BI HDL uptake: 8; CAL PDZ FP-1: 1; CAL PDZ FP-2: 6

Results for CCN(CC)S(=O)(=O)c1ccc(OC)c(NC(=O)CSc2cc(Cl)ccc2Cl)c1 ?
SR-BI uptake up: -20; dFosB act: 1; SR-BI HDL uptake: 20; CAL PDZ FP-1: -1

How did CCOC(=O)c1ccc(NC(=O)CN2C(=O)NC3(CCC(C)CC3)C2=O)cc1 (centres undefined) do in these assays?
SR-BI uptake up: -5; dFosB act: inconclusive; SR-BI HDL uptake: 5; CAL PDZ FP-1: -1

What do the screens show for `COc1ccc(C(=O)n2cnc3ccccc32)cc1`?
SR-BI uptake up: 38; dFosB act: -1; SR-BI HDL uptake: -38; CAL PDZ FP-1: -1; CAL PDZ FP-2: -6

How did CC1C/C(=C\c2ccccc2[N+](=O)[O-])c2nc3ccccc3c(C(=O)O)c2C1 (centres undefined) do in these assays?
SR-BI uptake up: -1; dFosB act: 10; SR-BI HDL uptake: 1; CAL PDZ FP-1: -1; CAL PDZ FP-2: 49*

How did O=C(NC1CCCC1)c1cccc(S(=O)(=O)N2CCOCC2)c1 do in these assays?
SR-BI uptake up: 16; dFosB act: -3; SR-BI HDL uptake: -16; CAL PDZ FP-1: -1; CAL PDZ FP-2: -2

How did CCC(CC)c1nnc(NC(=O)CCS(=O)(=O)Cc2ccccc2)s1 do in these assays?
SR-BI uptake up: 6; dFosB act: -15; SR-BI HDL uptake: -6; CAL PDZ FP-1: -1; CAL PDZ FP-2: 41*

How did COc1ccc(-c2cc(-c3cc(F)ccc3O)[nH]n2)cc1OC do in these assays?
SR-BI uptake up: -72; dFosB act: 6; SR-BI HDL uptake: 72*; CAL PDZ FP-1: -5; CAL PDZ FP-2: -5

Results for COc1ccc(C(=O)Nc2ccccc2N2CCN(C(=O)c3ccccc3)CC2)cc1Br ?
SR-BI uptake up: -86; dFosB act: 4; SR-BI HDL uptake: 86*; CAL PDZ FP-1: -2; CAL PDZ FP-2: 11
